The values that follow come from ChEMBL document CHEMBL4041496, “Natural-Based Indirubins Display Potent Cytotoxicity toward Wild-Type and T315I-Resistant Leukemia Cell Lines” (J Nat Prod, 2016).

pIC50: −log10 of the molar value. The source made the active and inactive calls. No rule for the calls is given here.

The term pIC50 denotes the negative decadic logarithm of the IC50, by convention in mol/L.

In assay [1] the target is Tyrosine-protein kinase JAK2 (Homo sapiens, UniProt O60674). Briefly: Inhibition of recombinant JAK2 (unknown origin) after 120 mins in presence of [33P]ATP.
Sequence of Tyrosine-protein kinase JAK2 (O60674 whole entry): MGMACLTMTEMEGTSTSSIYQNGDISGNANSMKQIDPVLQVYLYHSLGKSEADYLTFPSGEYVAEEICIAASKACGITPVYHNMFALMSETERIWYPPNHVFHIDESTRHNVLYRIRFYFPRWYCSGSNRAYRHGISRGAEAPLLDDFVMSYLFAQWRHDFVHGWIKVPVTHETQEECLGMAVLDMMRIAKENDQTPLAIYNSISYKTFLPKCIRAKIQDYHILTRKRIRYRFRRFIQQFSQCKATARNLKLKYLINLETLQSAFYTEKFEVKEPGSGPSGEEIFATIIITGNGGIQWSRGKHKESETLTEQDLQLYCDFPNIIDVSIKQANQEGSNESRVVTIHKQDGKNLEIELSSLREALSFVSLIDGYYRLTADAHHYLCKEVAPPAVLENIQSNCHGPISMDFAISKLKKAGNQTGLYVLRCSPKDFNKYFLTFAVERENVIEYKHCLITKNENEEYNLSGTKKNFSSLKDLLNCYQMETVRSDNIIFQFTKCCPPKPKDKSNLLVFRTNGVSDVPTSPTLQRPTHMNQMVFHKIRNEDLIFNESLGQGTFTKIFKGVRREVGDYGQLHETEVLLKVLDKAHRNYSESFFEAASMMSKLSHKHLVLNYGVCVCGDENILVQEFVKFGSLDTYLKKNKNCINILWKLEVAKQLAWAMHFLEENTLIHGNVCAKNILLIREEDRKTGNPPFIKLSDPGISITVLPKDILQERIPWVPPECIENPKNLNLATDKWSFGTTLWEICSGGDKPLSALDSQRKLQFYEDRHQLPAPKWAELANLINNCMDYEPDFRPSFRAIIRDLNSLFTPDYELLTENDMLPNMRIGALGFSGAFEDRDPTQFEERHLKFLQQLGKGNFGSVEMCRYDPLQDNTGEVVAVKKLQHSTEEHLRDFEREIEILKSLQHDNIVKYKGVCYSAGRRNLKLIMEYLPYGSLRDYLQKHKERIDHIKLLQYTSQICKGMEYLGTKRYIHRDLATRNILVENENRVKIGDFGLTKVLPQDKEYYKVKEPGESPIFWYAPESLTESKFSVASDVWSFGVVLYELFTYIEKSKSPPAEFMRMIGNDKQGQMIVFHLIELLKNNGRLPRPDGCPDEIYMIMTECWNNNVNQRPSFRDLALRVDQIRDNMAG
A further assay has as its target T1, Aurora kinase A (Homo sapiens, UniProt O14965).
T1 sequence (O14965 whole entry): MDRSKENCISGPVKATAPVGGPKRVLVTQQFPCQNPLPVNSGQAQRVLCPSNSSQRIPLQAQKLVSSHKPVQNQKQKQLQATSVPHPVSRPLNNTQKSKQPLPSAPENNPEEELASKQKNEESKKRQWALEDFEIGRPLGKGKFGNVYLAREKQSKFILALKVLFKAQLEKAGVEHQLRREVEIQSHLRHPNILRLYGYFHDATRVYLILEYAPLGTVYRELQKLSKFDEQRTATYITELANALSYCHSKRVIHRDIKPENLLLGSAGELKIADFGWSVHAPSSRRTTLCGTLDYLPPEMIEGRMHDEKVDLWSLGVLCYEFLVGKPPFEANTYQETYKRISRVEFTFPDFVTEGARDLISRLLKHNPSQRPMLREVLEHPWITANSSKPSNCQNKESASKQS
Briefly: Inhibition of recombinant Aurora A (unknown origin) after 120 mins in presence of [33P]ATP.

The target of assay [2] is Tyrosine-protein kinase ABL1 (Homo sapiens, UniProt P00519, T315I). Briefly: Inhibition of recombinant ABL1 T315I mutant (unknown origin) after 120 mins in presence of [33P]ATP.
Assay [3] has as its system KCL-22. The experiment in a line: Cytotoxicity against human KCL22 cells harboring ABL1 T315I mutant assessed as cell viability at 1 uM after 48 hrs by MTS assay relative to control. It is filed as functional. The settings on record: for viability at 1 µM: Homo sapiens, KCL-22, 48 h, read-out: Activity. An outline of the steps:
(§1)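 Single-concentration screen: KCL-22 cells, or KCL-22 cells expressing T315I mutant Bcr-Abl, grown in RPMI-1640 with 10% FBS. Cells were seeded at 10 000/well, held overnight at 37 °C in 5% CO2, then exposed to 1 μM compound for 48 h, with DMSO as vehicle control. Viability was read by MTS tetrazolium-to-formazan conversion, absorbance 490 nm, in triplicate.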
(In general: Tetrazolium dyes change colour on reduction, which living cells bring about.)

Assay [4] deals with Tyrosine-protein kinase ABL1 (Homo sapiens, UniProt P00519). Briefly: Inhibition of recombinant ABL1 (unknown origin) after 120 mins in presence of [33P]ATP.
For assay [5], the system named is KCL-22. Briefly: Cytotoxicity against human KCL22 cells assessed as cell viability at 1 uM after 48 hrs by MTS assay relative to control. The settings on record: for viability at 1 µM: Homo sapiens, KCL-22, 48 h, read-out: Activity. The assay is classed as functional. An outline of the steps: as §1
The target of assay [6] is Proto-oncogene tyrosine-protein kinase Src (Homo sapiens, UniProt P12931). The experiment in a line: Inhibition of recombinant c-Src (unknown origin) after 120 mins in presence of [33P]ATP.
Sequence of Proto-oncogene tyrosine-protein kinase Src (P12931 2-536 limits assumed): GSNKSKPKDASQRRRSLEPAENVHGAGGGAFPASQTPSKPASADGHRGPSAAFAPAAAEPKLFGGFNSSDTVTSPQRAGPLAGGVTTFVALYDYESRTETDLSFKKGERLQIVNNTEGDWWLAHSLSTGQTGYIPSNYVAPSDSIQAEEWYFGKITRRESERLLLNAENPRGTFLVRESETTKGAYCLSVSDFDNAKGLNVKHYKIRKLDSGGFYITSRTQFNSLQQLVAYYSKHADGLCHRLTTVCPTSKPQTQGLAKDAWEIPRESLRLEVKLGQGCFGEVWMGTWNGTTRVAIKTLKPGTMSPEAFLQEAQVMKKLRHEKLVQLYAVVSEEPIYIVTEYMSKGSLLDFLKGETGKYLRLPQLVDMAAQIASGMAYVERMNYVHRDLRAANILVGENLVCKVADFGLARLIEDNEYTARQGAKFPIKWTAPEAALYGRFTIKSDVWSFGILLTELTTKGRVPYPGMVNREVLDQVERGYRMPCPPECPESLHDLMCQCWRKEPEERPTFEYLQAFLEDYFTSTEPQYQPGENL
Assay [7] has as its system KCL-22. Briefly: Cytotoxicity against human KCL22 cells assessed as reduction in cell viability after 48 hrs by MTS assay. It is filed as functional, cell-based.
The test system of assay [8] is KCL-22. Briefly: Cytotoxicity against human KCL22 cells harboring ABL1 T315I mutant assessed as reduction in cell viability after 48 hrs by MTS assay. It is filed as functional, cell-based. As to conditions: KCL-22, 48 h.
Assay [9] relates to KCL-22. Briefly: Cytotoxicity against human KCL22 cells harboring ABL1 T315I mutant assessed as reduction in cell viability at 1 uM after 48 hrs by MTS assay. It is filed as functional, cell-based. In short, it runs like this: as §1
The test system of assay [10] is KCL-22. Briefly: Cytotoxicity against human KCL22 cells assessed as reduction in cell viability at 1 uM after 48 hrs by MTS assay. It is filed as functional, cell-based. An outline of the steps: as §1

For the compound `COCCN1CCN(CCO/N=C2/C(=C3/C(=O)Nc4cc(Br)ccc43)Nc3ccccc32)CC1` [listing 1 of 2 here], the pIC50 in assay [1] was less than 5.00; at Aurora kinase A it was 6.48; in [2], less than 5.00; in assay [4], 6.33; in assay [6], 8.77. The Activity with KCL-22 [3] is less than 50%; in the assay with KCL-22 [5] it was greater than 50%.
Take `O=C1Nc2cc(Br)ccc2/C1=C1/Nc2ccccc2/C1=N\OCCN1CCCC1` [listing 1 of 2 here]: the pIC50 in assay [1] was 5.36; on Aurora kinase A it was 6.76; in assay [2], 5.23; in assay [6] it was 8.66. Also, the viability at 1 µM in the assay on KCL-22 [3] and in the assay with KCL-22 [5] was less than 50% each time.
Consider `O=C1Nc2cc(Br)ccc2/C1=C1/Nc2ccccc2/C1=N\OCCN1CCN(CCO)CC1` [listing 1 of 2 here], for which the viability at 1 µM in the assay with KCL-22 [3] and in the assay on KCL-22 [5] was greater than 50% in each case.
As for `O=C1Nc2cc(Br)ccc2/C1=C1/Nc2ccccc2/C1=N\OCCN1CCN(CCOCCO)CC1` [listing 1 of 2 here], the viability at 1 µM with KCL-22 [3] was less than 50%; with KCL-22 [5] it was greater than 50%.
As to `O=C1Nc2cc(Br)ccc2/C1=C1/Nc2ccccc2/C1=N\O` [6BIO], the viability at 1 µM in the assay with KCL-22 [3] and in the assay with KCL-22 [5] was greater than 50% throughout.
For `CN1CCN(CCO/N=C2/C(=C3/C(=O)Nc4cc(Br)ccc43)Nc3ccccc32)CC1` [listing 1 of 2 here], the pIC50 in the assay with KCL-22 [7] (Homo sapiens, KCL-22, 48 h) was 6.05. The results for the Activity with KCL-22 [3] and in the assay with KCL-22 [5] were greater than 50% and less than 50%, respectively.
`CC(=O)c1ccc(NC(=O)O/N=C2/C(=C3/C(=O)Nc4cc(Br)ccc43)Nc3ccccc32)cc1`: the viability at 1 µM in the assay on KCL-22 [3] and in the assay on KCL-22 [5] was greater than 50% each time.
Consider `COCCN1CCN(CCO/N=C2/C(=C3/C(=O)Nc4cc(Br)ccc43)Nc3ccccc32)CC1` [listing 2 of 2 here], for which the pIC50 is less than 5.00 in assay [1]; less than 5.00 at Aurora kinase A; less than 5.00 in [2]; 5.46 in assay [4]; 8.41 in assay [6]. Moreover, the viability at 1 µM is less than 50% in the assay on KCL-22 [3] and greater than 50% in the assay on KCL-22 [5].
In the case of `CCCCCNC(=O)O/N=C1/C(=C2/C(=O)Nc3cc(Br)ccc32)Nc2ccccc21`, the viability at 1 µM with KCL-22 [3] and in the assay on KCL-22 [5] was greater than 50% throughout.
For `N#Cc1ccc(NC(=O)O/N=C2/C(=C3/C(=O)Nc4cc(Br)ccc43)Nc3ccccc32)cc1`, the viability at 1 µM with KCL-22 [3] and in the assay on KCL-22 [5] was greater than 50% in each case.
As for `O=C1Nc2cc(Br)ccc2/C1=C1/Nc2ccccc2/C1=N\OCCN1CCNCC1` [listing 1 of 2 here], the pIC50 in the assay with KCL-22 [7] (kcl-22) was 6.11. Moreover, the values for the Activity with KCL-22 [3] and in the assay with KCL-22 [5] were greater than 50% and less than 50%, respectively.
As for `O=C1Nc2cc(Br)ccc2/C1=C1/Nc2ccccc2/C1=N\OCCN1CCNCC1` [listing 2 of 2 here], the pIC50 was 6.65 in assay [1]; 8.15 on Aurora kinase A; 6.37 with KCL-22 [8]; 6.48 in the assay on KCL-22 [7] (kcl-22); 8.03 in [2]; 9.06 in assay [4]. Further, the pIC50 in [6] is greater than 9.30. In addition, the viability at 1 µM with KCL-22 [3] and in the assay with KCL-22 [5] was less than 50% throughout.
For `CC(=O)O/N=C1/C(=C2/C(=O)Nc3cc(Br)ccc32)Nc2ccccc21` [6-BROMOINDIRUBIN-3'-ACETOXIME], the viability at 1 µM in the assay with KCL-22 [3] and in the assay on KCL-22 [5] was greater than 50% in each case.
Regarding `O=C1Nc2cc(Br)ccc2/C1=C1/Nc2ccccc2C1=O`, the viability at 1 µM in the assay with KCL-22 [3] and in the assay with KCL-22 [5] was greater than 50% in each case.
Turning to `O=C(NC(Cl)(Cl)Cl)O/N=C1/C(=C2/C(=O)Nc3cc(Br)ccc32)Nc2ccccc21`, the viability at 1 µM in the assay on KCL-22 [3] and in the assay with KCL-22 [5] was greater than 50% in each case.
Regarding `CN1CCN(CCO/N=C2/C(=C3/C(=O)Nc4cc(Br)ccc43)Nc3ccccc32)CC1` [listing 2 of 2 here], the pIC50 in the assay on KCL-22 [7] (kcl-22) is 6.30. Moreover, the viability at 1 µM with KCL-22 [3] is greater than 50%; in the assay on KCL-22 [5] it was less than 50%.
On to `O=C1Nc2cc(Br)ccc2/C1=C1/Nc2ccccc2/C1=N\OCCN1CCN(CCOCCO)CC1` [listing 2 of 2 here], for which the pIC50 is less than 5.00 in assay [1]; 7.83 on Aurora kinase A; 5.29 in assay [2]; 7.47 in assay [4]; 9.08 in [6]. Also, the Activity in the assay with KCL-22 [3] and with KCL-22 [5] was greater than 50% in each case.
On to `CN1C(=O)/C(=C2\Nc3ccccc3\C2=N/O)c2ccc(Br)cc21`, for which the viability at 1 µM in the assay with KCL-22 [3] and in the assay on KCL-22 [5] was greater than 50% each time.
As to `O=C1Nc2cc(Br)ccc2/C1=C1/Nc2ccccc2/C1=N\OCCN1CCN(CCO)CC1` [listing 2 of 2 here], in the assay with KCL-22 [7] (Homo sapiens, KCL-22, 48 h), the pIC50 is 6.08. Also, the Activity in the assay on KCL-22 [3] is on record as greater than 50%; in the assay on KCL-22 [5], less than 50%.
In the case of `CCN(CC)C(=O)O/N=C1/C(=C2/C(=O)Nc3cc(Br)ccc32)Nc2ccccc21`, the viability at 1 µM with KCL-22 [3] and with KCL-22 [5] was greater than 50% throughout.
Turning to `O=C1Nc2cc(Br)ccc2/C1=C1/Nc2ccccc2/C1=N\OCC(O)CO` (configuration not stated), in the assay with KCL-22 [7] (Homo sapiens, KCL-22, 48 h), the pIC50 was 6.12. Further, the values for the viability at 1 µM in the assay on KCL-22 [3] and in the assay with KCL-22 [5] were greater than 50% and less than 50%, respectively.
In the case of `CN(CCO/N=C1/C(=C2/C(=O)Nc3cc(Br)ccc32)Nc2ccccc21)CC(O)CO` (configuration not stated) [listing 1 of 2 here], the pIC50 in assay [1] is 6.23; in [2], 6.71; in [4], 7.99; in assay [6], 9.21. Moreover, the viability at 1 µM in the assay on KCL-22 [3] and in the assay with KCL-22 [5] was less than 50% each time.
Turning to `O=C1Nc2cc(Br)ccc2/C1=C1/Nc2ccccc2/C1=N\OCCN1CCCC1` [listing 2 of 2 here], the pIC50 in assay [1] is 5.13; on Aurora kinase A, 7.10; in assay [2] it was 5.34; in assay [4], 6.97; in [6], 8.31. Also, the Activity in the assay with KCL-22 [3] and in the assay on KCL-22 [5] was less than 50% in each case.
Consider `CN(CCO/N=C1/C(=C2/C(=O)Nc3cc(Br)ccc32)Nc2ccccc21)CC(O)CO` (configuration not stated) [listing 2 of 2 here], for which the pIC50 is 6.26 in [1]; 8.01 on Aurora kinase A; 6.75 in [2]; 8.14 in assay [4]; greater than 9.30 in assay [6]. Besides, the Activity in the assay on KCL-22 [3] and in the assay on KCL-22 [5] was less than 50% throughout.
Turning to `O=C1Nc2c(Br)cccc2/C1=C1/Nc2ccc(/C=N/O)cc2/C1=N\O`, the result in the assay with KCL-22 [9] and in the assay on KCL-22 [10] was inactive.
As for `O=C1Nc2c(Cl)cccc2/C1=C1/Nc2ccccc2/C1=N\O`, the outcome with KCL-22 [9] and with KCL-22 [10] was inactive.
